Consider 2 compounds from ChEMBL document CHEMBL4190408 (J Med Chem, 2018).

SMILES strings stand for the structures. Values after ≈ are worked out from the molar mass of the structure shown. Active and inactive are the calls of the source. The rule behind the calls is not given here.

Data set [1] relates to Mus musculus. Description: Unbound AUC (infinity) in Balb/c mouse at 100 mg/kg, po after 1 hr. It counts as ADME, organism-based. The note with it: in vivo.
Data set [2] relates to Mus musculus. Nature of the data set: Unbound AUC in Balb/c mouse at 1 mg/kg, iv. The format is ADME, organism-based. The following applies: in vivo. In a few lines: (§1)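 Intravenous PK in male Balb/C mice, n=3, at 1 mpk. Vehicle was 30% DMA or 15% NMP, depending on the compound.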
Data set [3] concerns Mus musculus. Nature of the data set: Unbound AUC (infinity) in Balb/c mouse at 30 mg/kg, po after 1 hr. The format is ADME, organism-based. The note with it: in vivo.
Data set [4] deals with Mus musculus. Nature of the data set: Volume of distribution at steady state in Balb/c mouse at 1 mg/kg, iv. The following applies: in vivo. It counts as ADME, organism-based. In a few lines: as §1
For data set [5], the system named is Mus musculus. Description: Oral bioavailability in Balb/c mouse at 10 mg/kg after 1 hr. The note with it: in vivo, 1 h. The format is ADME, organism-based. The method in brief: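 Male Balb/C mice, n=3. Oral dose of 10 mpk as a homogeneous suspension of crystalline solid in 0.1% Tween 80, 0.1% silicone antifoam, 1% methylcellulose (400 cps) in water. I.v. dose of 1 mpk in 30% DMA or 15% NMP, depending on the compound. Bioavailability was extrapolated from the i.v./p.o. experiments.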

Data set [6] can be described thus: physchem. The following applies: phosphate buffer, pH 7.4.
For data set [7], the system named is Salmonella typhimurium. Description: Genotoxicity in Salmonella typhimurium TA100 up to 1667 ug/plate in presence or absence of liver S9 fraction by Ames test. The format is toxicity, organism-based. The note with it: salmonella enterica subsp. enterica serovar typhimurium. The method in brief:
(§2)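 Three-strain bacterial miniAMES with TA1537, TA98 and TA100, with and without S9 activation. Top concentrations 500 and 1667 µg.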
In general terms: The Ames test detects mutagens through reverse mutation in bacteria.

For data set [8], the system named is Mus musculus. Nature of the data set: Immunosuppressive activity in Balb/c mouse assessed as inhibition of anti-CD3-mediated T-cell activation by measuring IFNgamma release in plasma at 1 mg/kg, po pretreated for 30 mins followed by anti-CD3 stimulation measured after 180 mins by ELISA relative to control. It counts as functional. In a few lines: (§3)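 Balb/C mice (n=8 per group) were dosed orally with 1, 10 or 100 mpk in 0.1% Tween 80, 0.1% silicone antifoam, 1% methylcellulose (400 cps) vehicle, before anti-CD3 challenge. IFNγ release (pg/ml) was measured over a time course. Percent inhibition is the mean (±SEM) relative to the vehicle-treated positive control.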
Background: An ELISA detects its analyte on a solid surface through an enzyme-linked reagent.

The nature of data set [9]: physchem. The following applies: pH 7.4 solution.
Data set [10] in a line: in vitro. The following applies: human, liver microsomes.
In data set [11] the test system is Mus musculus. Description: Immunosuppressive activity in OXA-induced Balb/c mouse T-cell dependent model of antibody response assessed as inhibition of IgG1 production in serum at 100 mg/kg, po qd pretreated for 30 mins followed by OXA challenge measured on day 7 post dose by ELISA. The format is functional, organism-based.
For data set [12], the target named is T1, Voltage-gated inwardly rectifying potassium channel KCNH2 (Homo sapiens, UniProt Q12809).
For data set [13], the system named is Mus musculus. Nature of the data set: Unbound AUC (infinity) in Balb/c mouse at 10 mg/kg, po after 1 hr. It counts as ADME, organism-based. The note with it: in vivo.
Data set [14] in a line: in vitro. The following applies: mouse, liver microsomes. In general terms: Liver microsomes are a subcellular fraction often used to study metabolism.
Data set [15] has as its system Mus musculus. Description: Unbound Cmax in Balb/c mouse at 30 mg/kg, po after 1 hr. It counts as ADME, organism-based. The following applies: in vivo.
Data set [16] deals with Salmonella typhimurium. Description: Genotoxicity in Salmonella typhimurium TA98 up to 1667 ug/plate in presence or absence of liver S9 fraction by Ames test. It counts as toxicity, organism-based. The note with it: salmonella enterica subsp. enterica serovar typhimurium. In a few lines:
as §2

The test system of data set [17] is Mus musculus. Description: Inhibition of allograft rejection in Balb/c mouse heterotopic cardiac transplantation model using C57BL/6 as cardiac donor assessed as long-term graft survival rate by measuring cardiac allograft function by daily palpitation at 100 mg/kg administered via oral gavage as qd for 28 days relative to control. The format is functional. The following applies: 672 h.

The nature of data set [18]: Apparent clearance in Balb/c mouse at 100 mg/kg, po after 1 hr. The format is ADME, organism-based. The note with it: in vivo.
Data set [19] concerns Mus musculus. Description: Unbound Cmax in Balb/c mouse at 100 mg/kg, po after 1 hr. The format is ADME, organism-based. The following applies: in vivo.
Data set [20] can be described thus: Unbound Tmax in Balb/c mouse at 10 to 100 mg/kg, po. It counts as ADME, organism-based. The note with it: in vivo, read-out: fTmax.
Data set [21] deals with Phosphatidylinositol 4-kinase type 2-beta (Homo sapiens) (UniProt Q8TCG2). Nature of the data set: Inhibition of recombinant human full length GST-tagged PI4K2beta expressed in insect cells at 10 uM.
For data set [22], the system named is Mus musculus. Description: Immunosuppressive activity in OXA-induced Balb/c mouse T-cell dependent model of antibody response assessed as inhibition of IgG1 production in serum at 100 mg/kg, po qd pretreated for 30 mins followed by OXA challenge measured on day 14 post dose by ELISA. It counts as functional, organism-based.
The target of data set [23] is T2, Cytochrome P450 3A4 (Homo sapiens, UniProt P08684).
For data set [24], the system named is Mus musculus. Description: Immunosuppressive activity in Balb/c mouse assessed as inhibition of anti-CD3-mediated T-cell activation by measuring IFNgamma release in plasma at 100 mg/kg, po pretreated for 30 mins followed by anti-CD3 stimulation measured after 180 mins by ELISA relative to control. It counts as functional. The method in brief: as §3
Data set [25] deals with Mus musculus. Nature of the data set: Clearance in Balb/c mouse at 1 mg/kg, iv. It counts as ADME, organism-based. The following applies: in vivo. The method in brief: as §1
In data set [26] the test system is Mus musculus. Nature of the data set: Half life in Balb/c mouse at 1 mg/kg, iv. It counts as ADME, organism-based. The note with it: in vivo. In a few lines: as §1
A short description of data set [27]: Apparent clearance in Balb/c mouse at 30 mg/kg, po after 1 hr. The following applies: in vivo. The format is ADME, organism-based.
Data set [28] in a line: Fraction unbound in mouse blood. It counts as ADME, tissue-based.
Data set [29] is described as follows: Apparent clearance in Balb/c mouse at 10 mg/kg, po after 1 hr. It counts as ADME, organism-based. The note with it: in vivo.
For data set [30], the system named is Mus musculus. Description: Immunosuppressive activity in po dosed Balb/c mouse assessed as inhibition of anti-CD3-mediated T-cell activation by measuring IFNgamma release in plasma pretreated for 30 mins followed by anti-CD3 stimulation measured after 180 mins by ELISA. It counts as functional, organism-based. In a few lines:
as §3

Data set [31] relates to Mus musculus. Description: Inhibition of allograft rejection in Balb/c mouse heterotopic cardiac transplantation model using C57BL/6 as cardiac donor assessed as long-term graft survival rate by measuring cardiac allograft function by daily palpitation at 100 mg/kg administered via oral gavage as qd for 28 days measured after treatment withdrawal. The format is functional, organism-based.

Data set [32] concerns the target Phosphatidylinositol 4-kinase alpha (Homo sapiens) (UniProt P42356). Nature of the data set: Inhibition of PI4K3alpha (unknown origin) at 10 uM.
Data set [33] relates to Mus musculus. Nature of the data set: Immunosuppressive activity in Balb/c mouse assessed as inhibition of anti-CD3-mediated T-cell activation by measuring IFNgamma release in plasma at 10 mg/kg, po pretreated for 30 mins followed by anti-CD3 stimulation measured after 180 mins by ELISA relative to control. The format is functional. The method in brief: as §3
For data set [34], the target named is Phosphatidylinositol 4-kinase type 2-alpha (Homo sapiens) (UniProt Q9BTU6). Nature of the data set: Inhibition of recombinant human full length GST-tagged PI4K2alpha expressed in insect cells at 10 uM.
The test system of data set [35] is Mus musculus. Description: Unbound Cmax in Balb/c mouse at 10 mg/kg, po after 1 hr. The format is ADME, organism-based. The note with it: in vivo.
The subject of data set [36] is Salmonella typhimurium. Nature of the data set: Genotoxicity in Salmonella typhimurium TA1537 up to 1667 ug/plate in presence or absence of liver S9 fraction by Ames test. It counts as toxicity, organism-based. The note with it: salmonella enterica subsp. enterica serovar typhimurium. In a few lines:
as §2

For data set [37] the following is noted: buffer, 1.5 h, pH 7.4.
For data set [38] the following is noted: buffer, pH 7.4, 1.5 h.
Data set [39] deals with T1, Voltage-gated inwardly rectifying potassium channel KCNH2. This is another data set of the same source.
In data set [40] the target is T2, Cytochrome P450 3A4. The note with it: liver microsomes.

T1 sequence (Q12809 whole entry): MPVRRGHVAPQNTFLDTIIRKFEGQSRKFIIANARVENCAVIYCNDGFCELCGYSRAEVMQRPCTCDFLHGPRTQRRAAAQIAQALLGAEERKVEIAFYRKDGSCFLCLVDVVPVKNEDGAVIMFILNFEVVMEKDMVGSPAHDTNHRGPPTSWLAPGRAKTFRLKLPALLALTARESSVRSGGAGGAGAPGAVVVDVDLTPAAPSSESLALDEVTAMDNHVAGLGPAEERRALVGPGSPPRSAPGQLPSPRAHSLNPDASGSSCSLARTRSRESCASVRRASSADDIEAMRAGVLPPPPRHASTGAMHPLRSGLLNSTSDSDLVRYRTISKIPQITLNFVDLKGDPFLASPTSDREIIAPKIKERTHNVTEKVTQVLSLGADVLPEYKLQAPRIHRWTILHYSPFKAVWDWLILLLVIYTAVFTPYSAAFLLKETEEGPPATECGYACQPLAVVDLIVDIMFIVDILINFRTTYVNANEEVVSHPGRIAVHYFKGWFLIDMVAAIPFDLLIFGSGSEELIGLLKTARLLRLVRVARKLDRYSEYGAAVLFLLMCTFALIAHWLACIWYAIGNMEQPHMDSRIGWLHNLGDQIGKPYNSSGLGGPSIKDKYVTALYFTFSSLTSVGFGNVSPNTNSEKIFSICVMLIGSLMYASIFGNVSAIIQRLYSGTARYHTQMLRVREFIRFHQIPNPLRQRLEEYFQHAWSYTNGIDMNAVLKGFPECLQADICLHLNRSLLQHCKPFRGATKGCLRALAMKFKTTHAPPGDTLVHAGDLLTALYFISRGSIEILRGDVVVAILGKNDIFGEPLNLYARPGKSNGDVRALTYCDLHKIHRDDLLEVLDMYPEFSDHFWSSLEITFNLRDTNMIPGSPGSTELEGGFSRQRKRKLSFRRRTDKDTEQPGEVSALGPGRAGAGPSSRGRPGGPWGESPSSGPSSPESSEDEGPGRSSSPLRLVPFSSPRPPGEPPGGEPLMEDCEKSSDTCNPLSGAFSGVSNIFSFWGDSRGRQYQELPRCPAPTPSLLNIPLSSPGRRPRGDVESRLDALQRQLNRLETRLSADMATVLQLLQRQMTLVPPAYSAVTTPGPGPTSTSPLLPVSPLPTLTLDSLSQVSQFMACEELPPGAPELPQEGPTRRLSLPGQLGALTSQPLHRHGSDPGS
T2 sequence (P08684 whole entry): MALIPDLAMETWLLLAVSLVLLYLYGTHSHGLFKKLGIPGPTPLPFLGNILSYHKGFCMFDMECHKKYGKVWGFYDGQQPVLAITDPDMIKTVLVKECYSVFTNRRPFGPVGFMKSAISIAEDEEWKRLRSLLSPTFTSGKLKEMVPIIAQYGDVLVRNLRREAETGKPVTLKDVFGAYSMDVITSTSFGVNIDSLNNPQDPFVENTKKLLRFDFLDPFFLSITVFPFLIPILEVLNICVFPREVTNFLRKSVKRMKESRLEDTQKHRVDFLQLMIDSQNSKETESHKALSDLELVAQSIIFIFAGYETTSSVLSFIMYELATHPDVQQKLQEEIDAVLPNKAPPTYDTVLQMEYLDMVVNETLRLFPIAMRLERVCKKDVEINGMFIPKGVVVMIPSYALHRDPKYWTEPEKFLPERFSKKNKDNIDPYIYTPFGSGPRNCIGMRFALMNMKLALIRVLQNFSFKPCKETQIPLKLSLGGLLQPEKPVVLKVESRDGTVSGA
Sequence of Phosphatidylinositol 4-kinase type 2-beta (Homo sapiens) (Q8TCG2 whole entry): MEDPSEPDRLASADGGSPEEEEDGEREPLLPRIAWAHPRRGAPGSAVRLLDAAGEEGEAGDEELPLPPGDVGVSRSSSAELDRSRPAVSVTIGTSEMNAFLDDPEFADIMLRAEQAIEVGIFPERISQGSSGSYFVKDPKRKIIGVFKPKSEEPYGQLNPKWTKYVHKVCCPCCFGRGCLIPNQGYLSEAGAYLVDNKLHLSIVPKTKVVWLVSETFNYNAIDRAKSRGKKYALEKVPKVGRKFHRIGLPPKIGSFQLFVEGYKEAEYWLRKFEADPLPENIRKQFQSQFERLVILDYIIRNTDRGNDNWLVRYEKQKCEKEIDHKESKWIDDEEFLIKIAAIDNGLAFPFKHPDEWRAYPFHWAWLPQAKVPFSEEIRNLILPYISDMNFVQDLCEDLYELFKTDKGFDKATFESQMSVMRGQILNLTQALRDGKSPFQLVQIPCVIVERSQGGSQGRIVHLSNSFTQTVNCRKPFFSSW
Sequence of Phosphatidylinositol 4-kinase alpha (Homo sapiens) (P42356 whole entry, looked up): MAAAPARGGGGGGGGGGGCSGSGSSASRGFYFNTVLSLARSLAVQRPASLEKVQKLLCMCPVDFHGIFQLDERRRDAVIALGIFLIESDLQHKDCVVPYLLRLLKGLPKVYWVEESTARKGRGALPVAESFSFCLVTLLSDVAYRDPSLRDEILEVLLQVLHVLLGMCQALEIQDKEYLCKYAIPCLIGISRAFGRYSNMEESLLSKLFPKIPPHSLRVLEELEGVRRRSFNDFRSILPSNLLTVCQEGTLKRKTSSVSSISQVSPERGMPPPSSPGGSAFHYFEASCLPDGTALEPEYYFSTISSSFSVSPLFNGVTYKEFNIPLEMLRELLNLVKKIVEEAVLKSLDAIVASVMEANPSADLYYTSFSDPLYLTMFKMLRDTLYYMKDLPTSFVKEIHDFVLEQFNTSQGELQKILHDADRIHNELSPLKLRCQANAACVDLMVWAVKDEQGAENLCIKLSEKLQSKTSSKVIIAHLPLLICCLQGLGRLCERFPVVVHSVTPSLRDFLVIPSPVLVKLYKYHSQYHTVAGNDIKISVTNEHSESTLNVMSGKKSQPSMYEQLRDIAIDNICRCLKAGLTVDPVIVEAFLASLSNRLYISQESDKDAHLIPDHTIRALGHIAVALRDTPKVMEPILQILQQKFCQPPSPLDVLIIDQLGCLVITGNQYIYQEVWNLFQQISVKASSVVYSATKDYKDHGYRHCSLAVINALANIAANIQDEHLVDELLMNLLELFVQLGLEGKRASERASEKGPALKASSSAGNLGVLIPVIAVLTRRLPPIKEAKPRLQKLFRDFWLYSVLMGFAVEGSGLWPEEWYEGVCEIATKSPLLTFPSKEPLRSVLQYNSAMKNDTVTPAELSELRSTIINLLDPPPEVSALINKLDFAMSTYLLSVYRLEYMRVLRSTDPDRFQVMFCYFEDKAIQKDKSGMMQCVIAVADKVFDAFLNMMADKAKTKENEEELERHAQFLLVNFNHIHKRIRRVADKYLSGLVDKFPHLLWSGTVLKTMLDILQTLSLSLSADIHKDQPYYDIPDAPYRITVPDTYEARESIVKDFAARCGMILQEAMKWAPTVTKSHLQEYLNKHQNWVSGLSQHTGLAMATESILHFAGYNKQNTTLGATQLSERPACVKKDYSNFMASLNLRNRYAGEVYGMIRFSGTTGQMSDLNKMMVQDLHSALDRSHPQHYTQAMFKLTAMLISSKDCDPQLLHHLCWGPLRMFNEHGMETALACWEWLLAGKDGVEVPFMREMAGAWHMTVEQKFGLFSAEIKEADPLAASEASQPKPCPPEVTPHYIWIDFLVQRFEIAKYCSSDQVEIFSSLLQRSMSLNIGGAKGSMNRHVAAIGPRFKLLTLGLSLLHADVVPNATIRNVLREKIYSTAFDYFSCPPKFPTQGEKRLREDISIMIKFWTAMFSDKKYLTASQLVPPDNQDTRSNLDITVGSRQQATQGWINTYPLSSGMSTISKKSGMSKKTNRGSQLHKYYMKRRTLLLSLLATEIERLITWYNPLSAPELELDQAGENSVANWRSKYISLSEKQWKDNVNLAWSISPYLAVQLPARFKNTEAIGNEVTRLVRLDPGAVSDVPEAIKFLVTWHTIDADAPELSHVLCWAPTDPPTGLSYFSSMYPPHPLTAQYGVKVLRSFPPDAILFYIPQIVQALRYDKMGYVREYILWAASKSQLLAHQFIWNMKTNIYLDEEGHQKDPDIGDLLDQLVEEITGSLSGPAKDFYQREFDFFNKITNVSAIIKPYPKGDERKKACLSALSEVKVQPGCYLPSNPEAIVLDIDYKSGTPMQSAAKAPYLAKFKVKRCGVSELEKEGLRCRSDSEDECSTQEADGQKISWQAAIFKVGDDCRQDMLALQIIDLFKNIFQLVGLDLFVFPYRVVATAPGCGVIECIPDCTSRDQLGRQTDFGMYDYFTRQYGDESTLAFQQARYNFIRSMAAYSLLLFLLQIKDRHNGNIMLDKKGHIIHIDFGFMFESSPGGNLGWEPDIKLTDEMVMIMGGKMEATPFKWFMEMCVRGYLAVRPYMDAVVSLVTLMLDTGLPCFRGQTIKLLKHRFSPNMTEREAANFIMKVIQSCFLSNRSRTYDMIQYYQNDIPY
Sequence of Phosphatidylinositol 4-kinase type 2-alpha (Homo sapiens) (Q9BTU6 whole entry): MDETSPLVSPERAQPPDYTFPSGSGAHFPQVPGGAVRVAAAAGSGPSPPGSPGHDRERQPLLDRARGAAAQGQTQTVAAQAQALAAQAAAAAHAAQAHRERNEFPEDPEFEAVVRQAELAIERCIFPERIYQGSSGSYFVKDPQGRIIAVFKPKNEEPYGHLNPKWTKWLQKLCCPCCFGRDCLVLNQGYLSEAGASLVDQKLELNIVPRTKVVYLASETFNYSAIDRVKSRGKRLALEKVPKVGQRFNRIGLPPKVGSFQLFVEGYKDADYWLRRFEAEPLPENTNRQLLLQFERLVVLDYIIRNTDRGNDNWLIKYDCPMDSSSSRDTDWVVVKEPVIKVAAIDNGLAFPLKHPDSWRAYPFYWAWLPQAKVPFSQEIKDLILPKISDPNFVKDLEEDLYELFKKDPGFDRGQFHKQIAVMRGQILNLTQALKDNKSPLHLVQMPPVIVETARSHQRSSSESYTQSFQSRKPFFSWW

On to `COc1ccc(NC(=O)N2CCN(c3nc(N)nc4scnc34)CC2)cc1`, for which the fAUC was 3.907 µM·h in the data set with Mus musculus [1], “Nd(Insoluble)” with Mus musculus [2], 0.769 µM·h with Mus musculus [3] and 0.332 to 0.333 µM·h with Mus musculus [13]. Besides, the Vdss entry in the data set on Mus musculus [4] is “Nd(Insoluble)”. In the data set with Mus musculus [5], the F result was “Nd(Insoluble)”. In addition, the logD (usually the decadic logarithm of the distribution of all forms, ionised or not, between an organic phase and buffer at a given pH) at 1.5 h in the data set “physchem [6]” came to 1.85. Moreover, the Activity entry in the data set with Salmonella typhimurium [7], in the data set with Salmonella typhimurium [16] and in the data set on Salmonella typhimurium [36] was “Non-Toxic” in each case. Moreover, the inhibition in vivo (as a rule, the percentage by which the read-out fell short of the control) at 1 mg/kg with Mus musculus [8] turned out to be 24.6%. The kinetic solubility (commonly the concentration staying in solution when a stock, usually in DMSO, is diluted into the medium) at 1.5 h in “physchem [9]” was 85 µM (≈ 32.8 µg/mL). The microsomal CLint – broadly, a measure of how fast metabolising enzymes remove a compound, apart from limits set by blood flow – at 0.75 h, 3 µM amounted to 21 µL/min/mg in the data set “in vitro [10]” and 15 µL/min/mg in the data set “in vitro [14]”. Besides, the inhibition entry with Mus musculus [11], in the data set with Mus musculus [22] and in the data set on Mus musculus [31] was “Active” in each case. For the same compound, the IC50 – broadly, the concentration that gives 50% inhibition – in [12] is 28 µM; against Cytochrome P450 3A4 [23], over 20 µM. Besides, the fCmax in the data set on Mus musculus [15] came to 444 nM; with Mus musculus [19] it was 967 nM; in the data set with Mus musculus [35] it was 154 nM. Besides, in the data set with Mus musculus [17], the survival at 100 mg/kg stood at 50%. For the same compound, the CL/F (as a rule, clearance divided by bioavailability, as obtained after extravascular dosing) in data set [18] was 86 mL/min/kg; in [27], 112 mL/min/kg; in data set [29], 80 mL/min/kg. Also, the Tmax in [20] turned out to be 1 h. The inhibition result in data set [21], in data set [32] and in data set [34] was “inactive” throughout. Also, in the data set on Mus musculus [24], the inhibition in vivo at 100 mg/kg was determined as 87.5%. Also, the CL entry in the data set with Mus musculus [25] is reported as “Nd(Insoluble)”. In addition, the t1/2 entry in the data set with Mus musculus [26] was “Nd(Insoluble)”. In data set [28], the fraction unbound (in general, the share of the substance not bound to proteins or other matrix) was 0.061. The inhibition entry in the data set with Mus musculus [30] was “Dose-dependent effect”. In addition, the inhibition in vivo at 10 mg/kg with Mus musculus [33] was found to be 54.9%.

As to `Nc1nc(N2CCN(C(=O)COc3ccc(Cl)cc3)CC2)c2nc(-c3cccnc3)sc2n1`, in data set [37], the Kinetic_solubility entry is listed as “Nd(Insoluble)”. In addition, the microsomal CLint at 0.75 h, 3 µM in “in vitro [10]” amounted to 34 µL/min/mg; in “in vitro [14]”, 133 µL/min/mg. In addition, in data set [38], the logD entry is reported as “Nd(Insoluble)”. For the same compound, the IC50 result (in data set [39]; against Cytochrome P450 3A4 [40]) was “Nd(Insoluble)” each time.
